Apaf-1 inh: human Apaf-1 inhibition; 330,000 tested, 0.71% active; AID 489030; reconstituted apoptosome caspase-3 activity, DEVD-Rh110 fluorescence; O14727; inhibition, % at 20 µM; active means inhibition of at least 40% at 20 µM;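 further: plate controls were DMSO wells for no effect and DEVD-CHO caspase inhibitor wells for full effect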
Target sequence (O14727 whole entry, looked up): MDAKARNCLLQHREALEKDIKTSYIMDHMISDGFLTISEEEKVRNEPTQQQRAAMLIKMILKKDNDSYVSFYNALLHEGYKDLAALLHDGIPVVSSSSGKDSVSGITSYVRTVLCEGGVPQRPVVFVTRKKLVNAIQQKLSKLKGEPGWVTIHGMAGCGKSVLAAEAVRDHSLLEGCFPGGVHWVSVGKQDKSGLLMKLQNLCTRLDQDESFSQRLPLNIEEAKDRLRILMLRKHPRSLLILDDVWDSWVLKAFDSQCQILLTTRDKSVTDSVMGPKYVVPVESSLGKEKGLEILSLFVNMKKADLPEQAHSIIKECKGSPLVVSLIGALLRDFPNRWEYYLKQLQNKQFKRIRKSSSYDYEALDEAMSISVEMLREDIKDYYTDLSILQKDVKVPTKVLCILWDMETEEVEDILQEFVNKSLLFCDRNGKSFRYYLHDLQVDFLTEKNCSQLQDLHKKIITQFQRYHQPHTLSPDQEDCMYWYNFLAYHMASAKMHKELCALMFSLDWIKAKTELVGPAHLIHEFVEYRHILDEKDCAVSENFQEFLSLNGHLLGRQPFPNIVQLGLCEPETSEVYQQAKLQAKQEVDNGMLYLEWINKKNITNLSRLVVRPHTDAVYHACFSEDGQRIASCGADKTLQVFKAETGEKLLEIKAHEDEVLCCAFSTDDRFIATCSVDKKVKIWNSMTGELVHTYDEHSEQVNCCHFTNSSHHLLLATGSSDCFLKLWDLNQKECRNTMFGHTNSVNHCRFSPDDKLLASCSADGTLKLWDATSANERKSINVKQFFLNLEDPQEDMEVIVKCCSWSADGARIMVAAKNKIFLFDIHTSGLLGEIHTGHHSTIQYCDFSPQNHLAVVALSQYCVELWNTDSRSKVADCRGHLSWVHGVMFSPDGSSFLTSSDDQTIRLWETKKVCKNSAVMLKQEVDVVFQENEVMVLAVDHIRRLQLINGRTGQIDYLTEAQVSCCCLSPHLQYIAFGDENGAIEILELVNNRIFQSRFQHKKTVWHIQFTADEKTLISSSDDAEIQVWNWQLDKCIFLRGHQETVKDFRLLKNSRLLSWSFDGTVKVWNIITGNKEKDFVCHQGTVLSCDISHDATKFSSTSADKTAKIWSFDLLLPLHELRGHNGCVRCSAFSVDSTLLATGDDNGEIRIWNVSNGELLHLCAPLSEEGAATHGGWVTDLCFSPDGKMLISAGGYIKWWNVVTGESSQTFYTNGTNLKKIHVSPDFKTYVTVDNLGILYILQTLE
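detection = Rh110 fluorescence intensity | test system = biochemical Apaf-1 apoptosome reconstitution | also added = cytochrome c and DEVD-Rh110 substrate | schedule = 30 min plus 50 min, RT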
GSTO1 counter: GSTO1 inhibition, counter-screen for RBBP9 inhibitors. 300,000 tested, 1.1% active. AID 1974. recombinant GSTO1, activity-based probe fluorescence polarization. inhibition, % at 5.96 µM;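 active means inhibition above the campaign mean inhibition plus 3 SD, cut at about 35% in these data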;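 further: 0% = GSTO1-1 with DMSO and 100% = wells lacking GSTO1-1 enzyme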
PP5 inh: PP5 (human) phosphatase inhibition; P53041; purified PP5c, OMFP substrate fluorescence; inhibition, % at 6.7 µM; 320,000 tested, 0.18% active;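 active means inhibition above the campaign's mean inhibition across all tested compounds plus 3 SD, cut at about 9.5% in these data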;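 further: 0% = DMSO only and 100% = 100 µM cantharidin control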
TDP2 absorb: TDP2 (human) inhibition, absorbance primary screen | O95551 | recombinant TDP2, T5PNP hydrolysis, p-nitrophenol absorbance 415 nm | inhibition, % at 12.8 µM | 370,000 tested, 0.34% active | AID 720702;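 active means inhibition above the mean of all tested compounds plus 3 SD, set per campaign, cut at about 25% in these data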;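 further: 0% = DMSO with enzyme and 100% = buffer with substrate but no TDP2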
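Test system: human TDP2 enzyme; Input: 120 nM TDP2 per well; Buffer or medium: Mg2+-containing Tris-HCl buffer, pH 7.5; Reagent: 5 mM T5PNP; Dosing: 12.8 µM single point, 1% DMSO; Incubation: reaction 2 h, 37 °C; Detection: p-Nitrophenol epi absorbance; Read-out: % inhibition relative to enzyme-containing and enzyme-free wells; Replicates: single well per compound.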
PP1 inh: PP1-alpha (human) inhibition in PP5 counter-screen. AID 2235. 320,000 tested, 0.9% active. inhibition, % at 6.7 µM. P62136. purified PP1alpha, OMFP fluorescence;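 active means inhibition above the mean inhibition of all tested compounds plus 3 SD, computed separately for each screening campaign, cut at about 15% in these data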
TDP2 confirm: human TDP2 inhibition, confirmation; 1,100 tested, 22% active; shares compounds with TDP2 absorb; inhibition, % at 12.8 µM; recombinant human TDP2, absorbance read-out; in the data active means inhibition above about 25%;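 further: 0% = vehicle with enzyme and 100% = no enzyme buffer only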
* = called active by the depositor; x = no result shown; ! = not active in a repeat. This is a sample that favours compounds with a hit; in the whole collection about 2.1% have one here.

SMILES | Apaf-1 inh | GSTO1 counter | PP5 inh | TDP2 absorb | PP1 inh | TDP2 confirm
Cc1c(NC(=O)CN2CC(C)OC(C)C2)c(=O)n(-c2ccccc2)n1C (centres undefined) | -4.9 | -7.3 | 1.8 | 29.0*! | -2.3 | 16.8
Cc1nc2scc(C)n2c(=O)c1S(=O)(=O)NCc1ccc(F)cc1 | 5.1 | 3.2 | 1.0 | 24.9* | 1.1 | -10.3
COCN(C#N)c1nc(N(C)C)nc(N(C)C)n1 | 0.4 | 8.7 | -0.3 | 28.6* | -2.4 | 3.7
CCOc1ccc2[nH]c3c(NCCO)ncnc3c2c1 | 3.9 | x | x | 26.7* | x | 2.9
CC(=O)N1C(=O)c2cccc3cccc(c23)C(=O)N1C(C)=O | -3.2 | 2.2 | 1.3 | x | -1.6 | x
CCCCn1c(-c2ccc(C(C)(C)C)cc2)nc2cc3[nH]c(=O)c(C(C)C)nc3cc21 | 25.2 | 17.9 | 1.5 | -21.4 | 7.3 | x
O=C(Nc1ccc2c(c1)OCO2)N1CCC(c2nc3ccc(Cl)cc3[nH]2)CC1 | x | x | x | 0.8 | x | x
CC(C)CC(=O)N1CCN(Cc2ccc(C(F)(F)F)cc2)CC1 | 5.2 | 8.2 | 2.3 | 30.3* | 0.0 | 11.5
O=C(C[C@@H]1CC[C@H](NC(=O)Cc2ccccn2)[C@@H](CO)O1)NCCc1ccccc1 | x | x | x | 8.5 | x | x
O=C(C1CCCN1S(=O)(=O)c1ccc(Br)s1)N1CCN(c2ccccc2)CC1 (centres undefined) | x | x | x | -0.5 | x | x
Cc1cc(=O)c2c(o1)C(=O)c1occc1C2=O | x | x | x | 35.8* | x | 21.3
CCn1cc(S(=O)(=O)Nc2ncccn2)cn1 | -7.7 | -16.2 | 3.0 | 24.9* | -0.9 | 1.3
COC(=O)[C@H]1C[C@]2(C(C=C(C)C)S(=O)(=O)c3ccccc3)c3ccccc3N[C@H]2N1 (some centres undefined) | x | x | x | 0.4 | x | x
Cc1cnc(CNC(=O)CC2C(=O)NCCN2Cc2cccc(F)c2F)cn1 (centres undefined) | 2.4 | 16.1 | -1.9 | 25.1* | -4.0 | -3.1
COc1ccc(OC)c(C2CC(=O)N3CN(c4ccc(C)c(Cl)c4)CSC3=C2C#N)c1 (centres undefined) | 14.7 | -3.4 | 0.3 | -4.0 | -1.2 | x
O=C(C(=O)N1CCN(S(=O)(=O)c2ccc(OC(F)(F)F)cc2)CC1)c1cccc(C(F)(F)F)c1 | x | x | x | 6.5 | x | x
Cc1ccccc1NC(=O)c1ccccc1NC(=O)c1cccs1 | 7.7 | -5.8 | 0.8 | 27.3* | 0.7 | 0.5
CCCCN(CC)c1nc(N)c(C#N)c(CC#N)c1C#N | 19.0 | 4.8 | 2.5 | -0.2 | 3.9 | x
COc1ccc2nc(SCC(=O)NCc3ccccc3)[nH]c2c1 | -1.2 | x | x | 59.6* | x | -2.0
CCOc1ccccc1NC(=O)C(NCCN(C)C)c1ccccc1 (centres undefined) | -5.3 | 3.2 | -2.2 | 27.3* | 2.7 | 12.7
CCOc1cc(/C=N/Nc2nnc(C)n2N)ccc1OC(C)=O | 1.5 | x | x | 42.8* | x | 8.0
Cc1nnc(N/N=C/c2ccccc2C(F)(F)F)n1N | -12.3 | 2.5 | 0.6 | 52.2* | 1.3 | 10.0
COc1cccc(N2CCN(Cc3cccnc3)CC2)c1 | 8.3 | -6.2 | 2.5 | 30.9* | -2.3 | -8.3
COc1ccc(/C=C2\SC(=S)N(CCCC(=O)NNC(=O)c3ccccc3O)C2=O)cc1 | 16.7 | 20.6 | 0.5 | -10.1 | 7.5 | x
Clc1ccc(Cl)c2sc(N3CCCC3)nc12 | 24.8 | 3.4 | 0.1 | -2.2 | 1.4 | x
SMILES | Apaf-1 inh | GSTO1 counter | PP5 inh | TDP2 absorb | PP1 inh | TDP2 confirm
COC1=CC(=O)C=C(OC)C1=O | x | x | x | -1.3 | x | x
CCC[C@H]1[C@@H](NC(=O)c2cccc(N(C)C)c2)CC[C@@]23CCCN2C(=O)CCC[C@@H]13 | x | x | x | 5.7 | x | x
COC(=O)/C=C1/SC(=NC(=O)c2ccc(Cl)cc2)NC1=O | -12.4 | 0.4 | -0.9 | 24.9* | -5.3 | 1.9
CCc1nnc(N/N=C/c2ccc(O)c(OC)c2)n1N | -11.3 | 19.8 | 1.3 | 79.2* | -0.1 | 14.1
N#CC1=C(N)C(C#N)(C#N)[C@H](c2ccoc2)[C@H]2CN(Cc3ccccc3)CC=C12 | 59.1* | 23.7 | 1.0 | 40.2* | 4.3 | -2.0
CC(=O)c1ccc(NC(=O)N2CCc3ccccc3C2)cc1 | 9.9 | -1.4 | -2.1 | 26.7* | 5.2 | 5.8
Cc1cc(C)c(NC(=O)C(C)(C)C)c(Cl)c1 | -9.0 | 6.9 | 0.1 | 3.2 | 2.3 | x
O=C(c1ccc(Cn2c(=O)[nH]c3ccsc3c2=O)cc1)N1CCN(c2ccccc2)CC1 | -4.2 | 5.8 | 2.0 | -1.6 | -3.3 | x
C=CCN1[C@H](CC(C)C)COc2cccc(F)c2S1(=O)=O | x | x | x | -0.1 | x | x
COC(=O)CCC(=O)OC1(C)C(=O)C=C2C=C(C3CC3)N(Cc3ccccc3)C=C2C1=O (centres undefined) | 42.2* | 21.2 | 6.0 | 25.5* | 4.8 | 7.2
Cc1nc2c3ccccc3nc(NNC(=O)CCC(=O)N3CCC(C)CC3)n2n1 | 2.8 | 0.2 | 2.1 | 28.7* | -0.3 | 6.9
O=[N+]([O-])c1cc(Cl)c2cccnc2c1O | 30.0 | 19.3 | 0.5 | -3.5 | 5.7 | x
Cc1ccc(-n2c(C)nn(Cc3ccc([N+](=O)[O-])cc3)c2=O)cc1 | -2.4 | 2.9 | -2.4 | -21.4 | 3.1 | x
O=C(NC1CCCCN(Cc2cccc(Cl)c2)C1=O)C1CCCCC1 (centres undefined) | x | x | x | -1.6 | x | x
CCc1nnc(N/N=C\c2ccc(OC(C)=O)c(OC)c2)n1N | 0.9 | 20.6 | 0.5 | 54.4* | 1.0 | 4.4
O=C(NC1C(=O)NNC1c1ccccc1)c1ccc(F)cc1 (centres undefined) | 33.7 | 7.7 | 2.3 | 26.1* | -0.5 | 5.9
NC1=C(Br)C(=O)c2ncccc2C1=O | x | x | x | 61.7* | x | 65.4*
COC1=C(Nc2ccc(OC)cc2)C(=O)c2ccccc2C1=O | 26.7 | 17.0 | 2.8 | 60.3* | -1.6 | 3.9
O=S(=O)(c1cccs1)N1CCN(c2ccccc2)CC1 | 0.4 | -1.9 | 0.6 | -5.7 | -1.3 | x
CCCCC(=O)N(C)c1c(C)nc2ccc(C(=O)N(C)Cc3ccco3)cn12 | x | x | x | -15.8 | x | x
COC1=C(Nc2ccc(O)cc2)C(=O)c2ccccc2C1=O | 11.1 | 33.9 | 6.4 | 47.5* | -2.7 | 6.5
c1cncc(CSc2nnc3ccc(-c4ccco4)nn23)c1 | -15.9 | -3.1 | -1.8 | 27.6* | 1.7 | -4.9
Cc1ccc(C2=NN(C(=O)c3cccs3)C(c3ccccc3O)C2)cc1 (centres undefined) | 15.9 | 7.0 | 2.2 | -7.7 | 1.8 | x
COC(=O)C1CN(Cc2ccccc2)CCS(=O)(=O)N1Cc1cn(Cc2ccc(Cl)cc2)nn1 (centres undefined) | x | x | x | -0.6 | x | x
C[C@@H]1[C@@H](c2ccccc2)c2cc3ccccc3nc2C(=O)C[C@@H]1C(=O)N1CCCC1 | x | x | x | 6.1 | x | x
C=CCOc1cccc(C2C(C(=O)c3ccco3)=C(O)C(=O)N2CCN2CCOCC2)c1 (centres undefined) | -5.1 | 1.6 | 1.5 | 41.1* | 1.2 | -7.0
CC(C(=O)NC1C=CS(=O)(=O)C1)N1C(=O)/C(=C/c2cccc(Cl)c2)SC1=S (centres undefined) | 12.1 | -6.8 | 1.8 | 26.5* | 3.9 | -8.9
